Key:
[1] = target: Serine/threonine-protein kinase B-raf (Homo sapiens, UniProt P15056, V600E); assay: Inhibition of human BRAF V600E mutant by ELISA
[2] = test system: Serine/threonine-protein kinase B-raf (Homo sapiens), P15056 [V600E]; assay: Inhibition of human BRAF V600E mutant at 10 uM by ELISA
[3] = target: T1, Serine/threonine-protein kinase B-raf (Homo sapiens, UniProt P15056); assay: Inhibition of human wild type BRAF at 10 uM by ELISA
Method in brief: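 Wild-type BRAF kinase inhibition run in the same manner as the V600E-B-RAF ELISA, reported as percent inhibition at 10 µM.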

SK-MEL-2 [4] = assay: Cytotoxicity against human SK-MEL-2 cells assessed as reduction in cell viability after 48 hrs by SRB assay; format: functional, cell-based; details: SK-MEL-2, 48 h
Method in brief: (§1)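 Cell lines from the NCI sixty human cancer cell line panel. IC50 taken as the concentration that reduces cellular growth to 50% of untreated cells.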

CAKI-1 [5] = assay: Cytotoxicity against human Caki1 cells assessed as reduction in cell viability after 48 hrs by SRB assay; format: functional, cell-based; details: CAKI-1, 48 h; method in brief: as §1
Malme-3M = assay: Cytotoxicity against human MALME-3M cells assessed as reduction in cell viability after 48 hrs by SRB assay; format: functional, cell-based; method in brief: as §1
K562 [6] = assay: Cytotoxicity against human K562 cells assessed as reduction in cell viability at 10 uM after 48 hrs by SRB assay relative to control; format: functional; details: K562, 48 h
MDA-MB-231 = assay: Cytotoxicity against human MDA-MB-231 cells assessed as reduction in cell viability after 48 hrs by SRB assay; format: functional, cell-based; details: MDA-MB-231, 48 h; method in brief: as §1
LOX IMVI = assay: Cytotoxicity against human LOXIMVI cells assessed as reduction in cell viability after 48 hrs by SRB assay; format: functional, cell-based; method in brief: as §1
HCT-116 = assay: Cytotoxicity against human HCT116 cells assessed as reduction in cell viability after 48 hrs by SRB assay; format: functional, cell-based; details: HCT-116, 48 h; method in brief: as §1
HL-60(TB) [7] = assay: Cytotoxicity against human HL-60(TB) cells assessed as reduction in cell viability at 10 uM after 48 hrs by SRB assay relative to control; format: functional; details: HL-60, 48 h
HL-60(TB) [8] = assay: Cytotoxicity against human HL-60(TB) cells assessed as reduction in cell viability after 48 hrs by SRB assay; format: functional, cell-based; details: HL-60, 48 h
Method in brief: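 Tested within the NCI sixty human cancer cell line panel. IC50 is the concentration that reduces cellular growth to 50% of untreated cells after treatment.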

ACHN [9] = assay: Cytotoxicity against human ACHN cells assessed as reduction in cell viability after 48 hrs by SRB assay; format: functional, cell-based; method in brief: as §1
Hs-578T = assay: Cytotoxicity against human Hs 578T cells assessed as reduction in cell viability after 48 hrs by SRB assay; format: functional, cell-based; method in brief: as §1
DU-145 = assay: Cytotoxicity against human DU145 cells assessed as reduction in cell viability after 48 hrs by SRB assay; format: functional, cell-based; details: DU-145, 48 h; method in brief: as §1
IGROV-1 [10] = assay: Cytotoxicity against human IGROV1 cells assessed as reduction in cell viability after 48 hrs by SRB assay; format: functional, cell-based; details: IGROV-1, 48 h; method in brief: as §1
K562 [11] = assay: Cytotoxicity against human K562 cells assessed as reduction in cell viability after 48 hrs by SRB assay; format: functional, cell-based; details: K562, 48 h; method in brief: as §1
NCI-H522 = assay: Cytotoxicity against human NCI-H522 cells assessed as reduction in cell viability after 48 hrs by SRB assay; format: functional, cell-based; details: NCI-H522, 48 h; method in brief: as §1
NCI-H460 = assay: Cytotoxicity against human NCI-H460 cells assessed as reduction in cell viability after 48 hrs by SRB assay; format: functional, cell-based; details: NCI-H460, 48 h; method in brief: as §1
A498 = assay: Cytotoxicity against human A498 cells assessed as reduction in cell viability after 48 hrs by SRB assay; format: functional, cell-based; details: A498, 48 h; method in brief: as §1
SK-OV-3 [12] = assay: Cytotoxicity against human SKOV3 cells assessed as reduction in cell viability after 48 hrs by SRB assay; format: functional, cell-based; details: SK-OV-3, 48 h; method in brief: as §1
M14 [13] = assay: Cytotoxicity against human M14 cells assessed as reduction in cell viability after 48 hrs by SRB assay; format: functional, cell-based; details: M14, 48 h; method in brief: as §1
SK-MEL-2 [14] = assay: Cytotoxicity against human SK-MEL-2 cells assessed as reduction in cell viability at 10 uM after 48 hrs by SRB assay relative to control; format: functional; details: SK-MEL-2, 48 h
M14 [15] = assay: Cytotoxicity against human M14 cells assessed as reduction in cell viability at 10 uM after 48 hrs by SRB assay relative to control; format: functional; details: M14, 48 h
SK-OV-3 [16] = assay: Cytotoxicity against human SKOV3 cells assessed as reduction in cell viability at 10 uM after 48 hrs by SRB assay relative to control; format: functional; details: SK-OV-3, 48 h
CAKI-1 [17] = assay: Cytotoxicity against human Caki1 cells assessed as reduction in cell viability at 10 uM after 48 hrs by SRB assay relative to control; format: functional; details: CAKI-1, 48 h
ACHN [18] = assay: Cytotoxicity against human ACHN cells assessed as reduction in cell viability at 10 uM after 48 hrs by SRB assay relative to control; format: functional
IGROV-1 [19] = assay: Cytotoxicity against human IGROV1 cells assessed as reduction in cell viability at 10 uM after 48 hrs by SRB assay relative to control; format: functional; details: IGROV-1, 48 h
[20] = target: T1, Serine/threonine-protein kinase B-raf; assay: Inhibition of BRAF (unknown origin)

T1 sequence (P15056 whole entry): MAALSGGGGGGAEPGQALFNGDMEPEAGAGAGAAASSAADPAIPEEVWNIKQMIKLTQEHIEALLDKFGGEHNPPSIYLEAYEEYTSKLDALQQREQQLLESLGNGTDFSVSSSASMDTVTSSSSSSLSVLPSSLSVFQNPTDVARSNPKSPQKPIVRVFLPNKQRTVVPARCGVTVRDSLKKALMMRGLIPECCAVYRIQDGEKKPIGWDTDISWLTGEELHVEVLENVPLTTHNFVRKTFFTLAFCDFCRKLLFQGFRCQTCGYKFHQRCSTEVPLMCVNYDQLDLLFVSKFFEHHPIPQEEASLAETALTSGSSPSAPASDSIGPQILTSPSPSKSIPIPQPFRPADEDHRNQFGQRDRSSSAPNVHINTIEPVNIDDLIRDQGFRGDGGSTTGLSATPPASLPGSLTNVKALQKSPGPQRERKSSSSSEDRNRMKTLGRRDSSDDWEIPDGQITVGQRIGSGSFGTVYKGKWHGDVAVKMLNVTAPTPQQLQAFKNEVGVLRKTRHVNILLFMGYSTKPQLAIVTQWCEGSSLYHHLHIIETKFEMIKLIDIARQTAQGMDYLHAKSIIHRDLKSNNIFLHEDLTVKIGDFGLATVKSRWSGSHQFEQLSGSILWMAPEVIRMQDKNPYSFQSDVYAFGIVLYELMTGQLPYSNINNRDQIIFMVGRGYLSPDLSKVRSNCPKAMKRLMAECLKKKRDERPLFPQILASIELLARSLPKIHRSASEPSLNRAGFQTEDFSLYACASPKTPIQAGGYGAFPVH
Chain of Serine/threonine-protein kinase B-raf (Homo sapiens, UniProt P15056, V600E) (P15056 2-766 V600E limits assumed): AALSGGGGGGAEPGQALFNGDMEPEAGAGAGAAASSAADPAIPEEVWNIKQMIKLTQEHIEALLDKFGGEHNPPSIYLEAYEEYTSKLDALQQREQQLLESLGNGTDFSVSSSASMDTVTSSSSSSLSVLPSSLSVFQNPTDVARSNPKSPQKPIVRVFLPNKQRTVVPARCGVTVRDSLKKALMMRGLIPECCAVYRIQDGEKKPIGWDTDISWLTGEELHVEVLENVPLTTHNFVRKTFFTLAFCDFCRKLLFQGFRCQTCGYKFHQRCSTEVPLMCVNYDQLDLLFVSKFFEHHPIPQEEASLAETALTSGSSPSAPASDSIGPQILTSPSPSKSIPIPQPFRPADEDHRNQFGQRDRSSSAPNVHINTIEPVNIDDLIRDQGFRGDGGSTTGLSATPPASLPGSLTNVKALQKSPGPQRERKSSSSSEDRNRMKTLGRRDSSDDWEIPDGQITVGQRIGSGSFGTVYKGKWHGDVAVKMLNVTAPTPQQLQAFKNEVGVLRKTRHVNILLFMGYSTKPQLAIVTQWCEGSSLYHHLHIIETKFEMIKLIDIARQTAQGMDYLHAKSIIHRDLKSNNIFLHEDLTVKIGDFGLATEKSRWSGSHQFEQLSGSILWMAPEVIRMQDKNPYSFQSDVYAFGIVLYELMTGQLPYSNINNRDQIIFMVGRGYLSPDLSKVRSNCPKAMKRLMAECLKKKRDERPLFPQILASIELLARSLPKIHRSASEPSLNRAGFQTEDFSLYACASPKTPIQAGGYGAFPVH
Chain of Serine/threonine-protein kinase B-raf (Homo sapiens), P15056 [V600E] (P15056 whole entry V600E): as the sequence (P15056 whole entry) above, with V600E counted along it

O=S(=O)(NCCCNc1nccc(-n2ccc3cccnc32)n1)c1ccc(Br)cc1
IC50 [1]: 0.35 µM | inhibition [2]: 97.7% | inhibition [3]: 75.2%

O=C(NCCCNc1nccc(-n2ccc3cccnc32)n1)c1ccccc1
inhibition [2]: 69.4% | inhibition [3]: 60.9%

O=S(=O)(NCCCNc1nccc(-n2ccc3cccnc32)n1)c1cccc(C(F)(F)F)c1
IC50 [1]: 1.1 µM | inhibition [2]: 96.1% | inhibition [3]: 86.3%

O=S(=O)(NCCCNc1nccc(-n2ccc3cccnc32)n1)c1ccc(F)cc1
IC50 [1]: 0.88 µM | inhibition [2]: 95.2% | inhibition [3]: 79.7%

Cc1ccc(C(=O)NCCCNc2nccc(-n3ccc4cccnc43)n2)cc1
inhibition [2]: 61.6% | inhibition [3]: 50%

O=S(=O)(NCCNc1nccc(-n2ccc3cccnc32)n1)c1ccc(Cl)cc1
inhibition [2]: 63.7% | inhibition [3]: 49.2%

O=C(Nc1ccc(Br)cc1)Nc1ccc(F)c(C(=O)c2c[nH]c3ncccc23)c1F
inhibition [2]: 92% | inhibition [3]: 80.1%

Cc1ccc(S(=O)(=O)NCCNc2nccc(-n3ccc4cccnc43)n2)cc1
inhibition [2]: 41.1% | inhibition [3]: 26.3%

O=C(NCCCNc1nccc(-n2ccc3cccnc32)n1)c1ccc(Cl)cc1
inhibition [2]: 80.7% | inhibition [3]: 72.1%

Cc1ccc(S(=O)(=O)NCCCNc2nccc(-n3ccc4cccnc43)n2)cc1
IC50 [1]: 1 µM | inhibition [2]: 93% | inhibition [3]: 83.3%

O=S(=O)(NCCCNc1nccc(-n2ccc3cccnc32)n1)c1ccccc1
IC50 [1]: 0.75 µM | inhibition [2]: 95.5% | inhibition [3]: 81.4%

O=C(NCCCNc1nccc(-n2ccc3cccnc32)n1)c1c(F)cccc1F
inhibition [2]: 72.6% | inhibition [3]: 67.2%

O=C(Nc1ccccc1)Nc1ccc(F)c(C(=O)c2c[nH]c3ncccc23)c1F
inhibition [2]: 94.5% | inhibition [3]: 86.5%

O=C(NCCNc1nccc(-n2ccc3cccnc32)n1)c1ccc(F)cc1
inhibition [2]: 70% | inhibition [3]: 56.8%

O=C(Nc1cccc(F)c1)Nc1ccc(F)c(C(=O)c2c[nH]c3ncccc23)c1F
inhibition [2]: 49% | inhibition [3]: 51.2%

O=S(=O)(NCCNc1nccc(-n2ccc3cccnc32)n1)c1ccccc1
inhibition [2]: 66.5% | inhibition [3]: 52.3%

O=S(=O)(NCCNc1nccc(-n2ccc3cccnc32)n1)c1ccc(Br)cc1
inhibition [2]: 65.9% | inhibition [3]: 44.6%

O=S(=O)(NCCNc1nccc(-n2ccc3cccnc32)n1)c1cccc(C(F)(F)F)c1
inhibition [2]: 18.1% | inhibition [3]: 10.2%

O=C(NCCNc1nccc(-n2ccc3cccnc32)n1)c1ccc(Cl)cc1
inhibition [2]: 0.16% | inhibition [3]: -1.1%

O=S(=O)(NCCNc1nccc(-n2ccc3cccnc32)n1)c1cccc(Br)c1
inhibition [2]: 65.3% | inhibition [3]: 55.2%

O=C(NCCCNc1nccc(-n2ccc3cccnc32)n1)c1ccc(F)cc1
inhibition [2]: 67.5% | inhibition [3]: 58.7%

O=C(Nc1ccc(C(F)(F)F)cc1)Nc1ccc(F)c(C(=O)c2c[nH]c3ncccc23)c1F
IC50 (SK-MEL-2 [4]): 21.1 µM | IC50 (CAKI-1 [5]): 14 µM | IC50 (Malme-3M): 12.3 µM | IC50 [1]: 0.114 µM | inhibition at 10 µM (K562 [6]): 83% | inhibition [2]: 98.7% | IC50 (MDA-MB-231): 9.72 µM | IC50 (LOX IMVI): 27 µM | IC50 (HCT-116): 15.5 µM | inhibition at 10 µM (HL-60(TB) [7]): 67% | IC50 (HL-60(TB) [8]): 8.12 µM | inhibition [3]: 79.3% | IC50 (ACHN [9]): 21.3 µM | IC50 (Hs-578T): 21.4 µM | IC50 (DU-145): 27.6 µM | IC50 (IGROV-1 [10]): 9.66 µM | IC50 (K562 [11]): 25.3 µM | IC50 (NCI-H522): 29.1 µM | IC50 (NCI-H460): 26.4 µM | IC50 (A498): 32.3 µM | IC50 (SK-OV-3 [12]): 18.8 µM | IC50 (M14 [13]): 24.3 µM

O=S(=O)(NCCCNc1nccc(-n2ccc3cccnc32)n1)c1cccc(Br)c1
IC50 [1]: 0.5 µM | inhibition [2]: 96.7% | inhibition [3]: 89.4%

O=S(=O)(NCCCNc1nccc(-n2ccc3cccnc32)n1)c1ccc(Cl)cc1
inhibition [2]: 96.8% | inhibition [3]: 66.5%

O=C(NCCNc1nccc(-n2ccc3cccnc32)n1)c1ccc(C(F)(F)F)cc1
inhibition [2]: 32.9% | inhibition [3]: 12.1%

O=C(NCCNc1nccc(-n2ccc3cccnc32)n1)c1c(F)cccc1F
inhibition [2]: -1.9% | inhibition [3]: 0.1%

COc1ccc(NC(=O)Nc2ccc(F)c(C(=O)c3c[nH]c4ncccc34)c2F)cc1
inhibition [2]: 81.3% | inhibition [3]: 69.6%

COc1ccc(S(=O)(=O)NCCCNc2nccc(-n3ccc4cccnc43)n2)cc1
IC50 [1]: 0.79 µM | inhibition [2]: 94.5% | inhibition [3]: 82.1%

Cc1ccc(C(=O)NCCNc2nccc(-n3ccc4cccnc43)n2)cc1
inhibition [2]: 81.8% | inhibition [3]: 53.8%

O=C(Nc1ccc(Br)cc1)Nc1ccc(F)c(C(=O)c2c[nH]c3ncc(Br)cc23)c1F
IC50 (SK-MEL-2 [4]): 6.02 µM | inhibition at 10 µM (SK-MEL-2 [14]): 85% | IC50 (CAKI-1 [5]): 3.04 µM | IC50 (Malme-3M): 9.26 µM | IC50 [1]: 0.08 µM | inhibition at 10 µM (K562 [6]): 65% | inhibition [2]: 92.3% | IC50 (MDA-MB-231): 12.2 µM | IC50 (LOX IMVI): 26.5 µM | IC50 (HCT-116): 8.71 µM | inhibition at 10 µM (M14 [15]): 65% | inhibition at 10 µM (SK-OV-3 [16]): 87% | IC50 (HL-60(TB) [8]): 10.9 µM | inhibition [3]: 72.5% | IC50 (ACHN [9]): 7.62 µM | IC50 (Hs-578T): 9.36 µM | IC50 (DU-145): 9.62 µM | inhibition at 10 µM (CAKI-1 [17]): 90% | inhibition at 10 µM (ACHN [18]): 70% | IC50 (IGROV-1 [10]): 5.06 µM | IC50 (K562 [11]): 7.21 µM | IC50 (NCI-H522): 9.01 µM | IC50 (NCI-H460): 10.5 µM | inhibition at 10 µM (IGROV-1 [19]): 75% | IC50 (A498): 11.2 µM | IC50 (SK-OV-3 [12]): 4.52 µM | IC50 (M14 [13]): 7.92 µM

O=C(NCCCNc1nccc(-n2ccc3cccnc32)n1)C1CCCCC1
inhibition [2]: 49.6% | inhibition [3]: 41.2%

COc1ccc(S(=O)(=O)NCCNc2nccc(-n3ccc4cccnc43)n2)cc1
inhibition [2]: 56.7% | inhibition [3]: 39.2%

CCCS(=O)(=O)Nc1ccc(F)c(-n2cc(-c3cncnc3)c3nc(N(C)C4CCN(CC)CC4)ccc32)c1F [XP-102]
IC50 [20]: 0.0004 µM

O=C(NCCNc1nccc(-n2ccc3cccnc32)n1)c1ccccc1
inhibition [2]: 86.3% | inhibition [3]: 86.3%

O=S(=O)(NCCNc1nccc(-n2ccc3cccnc32)n1)c1ccc(F)cc1
inhibition [2]: 89.5% | inhibition [3]: 55.9%

O=C(NCCNc1nccc(-n2ccc3cccnc32)n1)C1CCCCC1
inhibition [2]: 73.7% | inhibition [3]: 43.4%

O=C(NCCCNc1nccc(-n2ccc3cccnc32)n1)c1ccc(C(F)(F)F)cc1
inhibition [2]: 15.3% | inhibition [3]: 9.45%

O=C(Nc1ccc(F)c(C(=O)c2c[nH]c3ncccc23)c1F)Nc1cccc2ccccc12
inhibition [2]: 85.6% | inhibition [3]: 68.9%

Cc1ccc(NC(=O)Nc2ccc(F)c(C(=O)c3c[nH]c4ncccc34)c2F)cc1
IC50 [1]: 0.085 µM | inhibition [2]: 98.4% | inhibition [3]: 77.6%
